The subject of experiment [1] is SK-BR-3. As to the kind of experiment: Growth inhibition of human SKBR3 cells after 72 hrs by SRB assay. Type of experiment: functional. The conditions noted are these: SK-BR-3, 72 h. In a few lines: (§1)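 Cell lines kept in RPMI with 10% FCS, 2 mM L-glutamine, penicillin/streptomycin at 37 °C, 5% CO2. Exposure 72 h to 10 concentrations from 10 to 0.0026 μg/mL. Cells fixed in 1% glutaraldehyde, stained with 0.4% SRB for 30 min, dye extracted in 10 mM Trizma base, absorbance read at 490 nm. GI50 from triplicate dose-response cultures by NCI algorithm; mean ± SD of three independent experiments.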

In experiment [2] the test system is A549. Kind of experiment: Cell cycle arrest in human A549 cells assessed as accumulation at G2/M phase at 0.001 to 100 uM after 20 hrs by propidium iodide staining-based flow cytometry. In kind it is functional. An outline of the steps: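 A-549 cells (180 000 per mL) incubated 20 h with ligands from 1 nM to 100 μM, with untreated and DMSO vehicle controls. Cells fixed in 70% ethanol, RNase-treated and stained with propidium iodide. DNA content read by flow cytometry to give percent of cells in each cycle phase. Lowest concentration giving G2/M arrest recorded.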
Background: Flow cytometry measures light scatter and fluorescence of single cells or particles in a stream.

Experiment [3] deals with HT-29. As to the kind of experiment: Growth inhibition of human HT-29 cells after 72 hrs by SRB assay. As to conditions: HT-29, 72 h. Type of experiment: functional. An outline of the steps: as §1
The subject of experiment [4] is A549. As to the kind of experiment: Growth inhibition of human A549 cells after 72 hrs by SRB assay. Type of experiment: functional. The conditions noted are these: A549, 72 h. An outline of the steps: as §1
On the technique in general: Sulforhodamine B stains cellular protein and so reports cell mass.

Experiment [5] has as its system A549. As to the kind of experiment: Antimitotic activity in human A549 cells assessed as induction of microtubule depolymerization at 0.05 to 100 uM after 20 hrs by Hoechst 33342 staining-based fluorescence microscopy. Type of experiment: functional, cell-based. In a few lines:
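A-549 lung carcinoma cells plated at 150 000 cells/ml on coverslips, cultured overnight, then exposed to ligands or DMSO vehicle (residual DMSO <0.5%). Cells permeabilised with Triton X100, fixed in 3.7% formaldehyde, stained with DM1A anti-α-tubulin and FITC secondary, chromatin stained with 1 μg/mL Hoechst 33342. Examined by epifluorescence microscopy. Methods state 24 h exposure; legend states 20 h.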

The species named for experiment [6] is Bos taurus. As to the kind of experiment: Inhibition of bovine brain tubulin polymerization at 1 uM after 30 mins by spectrophotometric analysis.
Experiment [7] is filed under the species Bos taurus. As to the kind of experiment: Displacement of MTC from bovine brain tubulin colchicine binding site at 20 uM by fluorometric assay. In a few lines:
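Calf brain tubulin 10 μM with 10 μM MTC in 10 mM sodium phosphate, 0.1 mM GTP, pH 7.0, with 20 μM ligand. Excitation at 350 nm. Fluorescence emission spectra recorded and the decrease relative to tubulin-bound MTC taken as displacement from the colchicine site.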

Consider 15 compounds from ChEMBL document CHEMBL2163197, “Synthesis and antimitotic and tubulin interaction profiles of novel pinacol derivatives of podophyllotoxins” (2012).

Calls of active or inactive are those of the source. No cut-off for these calls is given here.

What is called GI50 is the concentration giving 50% growth inhibition. Higher therefore signals lower sensitivity of the cells. Broadly, the inhibition is how much of the control response was suppressed. Low values mean little suppression, high ones strong suppression.

In the case of `COc1cc([C@@H]2c3cc4c(cc3[C@](O)(C3(O)C5CCCC3CCC5)[C@H]3COC(=O)[C@H]23)OCO4)cc(OC)c1OC` (stereo partly drawn), the values for the concentration for 50% growth inhibition (GI50) in experiment [1], in experiment [3] and in experiment [4] were 7.39 nM, 5.14 nM and 6.39 nM, respectively. Moreover, in experiment [2], the Activity is listed as greater than 70%. Further, in experiment [5], the result was Active. In experiment [6], this compound registered an inhibition of 45.1%.
On to `COc1cc([C@@H]2c3cc4c(cc3[C@](O)(C3(O)CCCCC3)[C@H]3COC(=O)[C@H]23)OCO4)cc(OC)c1OC`, for which the GI50 in experiment [1] was 64.9 nM; in experiment [3] it was 97.5 nM; in experiment [4], 90.8 nM. In addition, in experiment [2], the Activity was greater than 70%. For the same compound, the outcome in experiment [5] was Active.
As to `COc1cc([C@@H]2c3cc4c(cc3[C@](O)(C3(O)CCOCC3)[C@H]3COC(=O)[C@@H]23)OCO4)cc(OC)c1OC`, the results for the GI50 in experiment [1], in experiment [3] and in experiment [4] were 25.9 nM, 26.8 nM and 29 nM, respectively. Also, the Activity in experiment [2] is on record as greater than 70%. The outcome in experiment [5] was Active. The compound also showed an inhibition in experiment [6] of 21.1%.
`COc1cc([C@@H]2c3cc4c(cc3[C@](O)([C@](O)(c3ccccc3)C(C)C)[C@H]3COC(=O)[C@H]23)OCO4)cc(OC)c1OC`: the GI50 in experiment [1] turned out to be 148 nM; in experiment [3], 159 nM; in experiment [4], 139 nM. In experiment [2], the Activity is greater than 70%. Further, the outcome in experiment [5] was Active.
Consider `COc1cc([C@@H]2c3cc4c(cc3[C@@](O)(C3(O)C5CCCC3CCC5)[C@H]3COC(=O)[C@H]23)OCO4)cc(OC)c1OC` (stereo partly drawn), for which the 50% growth inhibitory concentration (GI50) in experiment [1] worked out at 6720 nM; in experiment [3], 6420 nM; in experiment [4] it was 5680 nM. The Activity in experiment [2] was greater than 70%; in experiment [7], 15%. Besides, in experiment [5], the result was Active. Further, the inhibition in experiment [6] amounted to 12%.
As for `COc1cc([C@@H]2c3cc4c(cc3[C@H](O)[C@H]3COC(=O)[C@H]23)OCO4)cc(OC)c1OC` [PODOFILOX], the Activity is greater than 70% in experiment [2] and 25% in experiment [7]. Besides, the GI50 in experiment [3] and in experiment [4] was 12 nM in each case. In experiment [5], the result was Active. The inhibition in experiment [6] came out at 7%.
As for `COc1cc([C@@H]2c3cc4c(cc3[C@@](O)(C3(O)CCOCC3)[C@H]3COC(=O)[C@@H]23)OCO4)cc(OC)c1OC`, the GI50 was determined as 8010 nM in experiment [1], 15400 nM in experiment [3] and 8920 nM in experiment [4]. In addition, the Activity in experiment [2] is greater than 70%. For the same compound, the result in experiment [5] was Active. In experiment [6], the inhibition is 2.8%.
Take `COc1cc([C@@H]2c3cc4c(cc3[C@](O)(C3(O)CCCC3)[C@H]3COC(=O)[C@H]23)OCO4)cc(OC)c1OC`: the GI50 was 439 nM in experiment [1], 451 nM in experiment [3] and 444 nM in experiment [4]. Moreover, the Activity in experiment [2] is listed as greater than 70%. In addition, in experiment [5], the outcome was Active.
As for `COc1cc([C@@H]2c3cc4c(cc3[C@@](O)(C3(O)CCCC3)[C@H]3COC(=O)[C@H]23)OCO4)cc(OC)c1OC`, the concentration for 50% growth inhibition (GI50) in experiment [1] worked out at 2420 nM; in experiment [3], 2720 nM; in experiment [4], 1690 nM.
For the compound `COc1cc([C@@H]2c3cc4c(cc3[C@](O)(C3(O)CCC3)[C@H]3COC(=O)[C@H]23)OCO4)cc(OC)c1OC`, the GI50 worked out at 219 nM in experiment [1], 198 nM in experiment [3] and 191 nM in experiment [4]. Moreover, the Activity in experiment [2] is reported as greater than 70%. Also, in experiment [5], the result was Active.
Take `COc1cc([C@@H]2c3cc4c(cc3[C@H](C(C)C)[C@H]3COC(=O)[C@@H]23)OCO4)cc(OC)c1OC`: the GI50 was 84.1 nM in experiment [1], 83.1 nM in experiment [3] and 79.5 nM in experiment [4]. The Activity in experiment [2] was greater than 70%; in experiment [7], 35%. Besides, the result in experiment [5] was Active. In experiment [6], the inhibition was 84.5%.
As to `COc1cc([C@@H]2c3cc4c(cc3/C(=C(\c3ccccc3)C(C)C)[C@H]3COC(=O)[C@@H]23)OCO4)cc(OC)c1OC`, the concentration for 50% growth inhibition (GI50) came to 14300 nM in experiment [1], 11400 nM in experiment [3] and 6210 nM in experiment [4].
For `COc1cc([C@@H]2c3cc4c(cc3[C@](O)(C(C)(C)O)[C@H]3COC(=O)[C@H]23)OCO4)cc(OC)c1OC`, in that order: 457 nM, 598 nM and 577 nM.
For the compound `COc1cc([C@@H]2c3cc4c(cc3[C@](O)(C3(O)CCCCC3)[C@H]3COC(=O)[C@@H]23)OCO4)cc(OC)c1OC`, the 50% growth inhibitory concentration (GI50) in experiment [1] is 1250 nM; in experiment [3], 2900 nM; in experiment [4], 3620 nM.
For `C=C1c2cc3c(cc2[C@@H](c2cc(OC)c(OC)c(OC)c2)[C@@H]2C(=O)OC[C@H]12)OCO3`, the concentration for 50% growth inhibition (GI50) in experiment [1] worked out at 66.8 nM; in experiment [3] it was 78.1 nM; in experiment [4] it was 28.1 nM.
